Assay results collected from several papers.
Each line is one published result; the experiments were not run side by side.
Observed: binding
MET: Hepatocyte growth factor receptor (MET, Homo sapiens, UniProt P08581)
Tumor necrosis factor receptor superfamily member 9: Tumor necrosis factor receptor superfamily member 9 (Homo sapiens, UniProt Q07011)
USP7: Ubiquitin carboxyl-terminal hydrolase 7 (USP7, Homo sapiens, UniProt Q93009)

For `Cc1n[nH]c2c(-c3cn(C(C)c4ccccc4)c(=O)[nH]c3=O)cccc12` (stereo not shown), the Kd was 200 nM (MET).
`CCCC[C@@H]1NC(=O)[C@H](Cc2ccc(O)cc2)NC(=O)[C@@H]2CCCN2C(=O)[C@H](CC(=O)O)NC(=O)[C@H](C)NC(=O)[C@H](Cc2ccccc2)NC(=O)[C@@H]2CSCCC(=O)N3CN(CN(C3)C(=O)CCSC[C@H](NC(C)=O)C(=O)N[C@@H](CC(C)(C)C)C(=O)N3CCC[C@H]3C(=O)N[C@@H](CCC(=O)O)C(=O)N[C@H](CCCCNC(=O)CCc3cn(CCOCCOCCOCCOCCOCCC(=O)N[C@H]4CSCCC(=O)N5CN6CN(C5)C(=O)CCSC[C@H](NC(=O)[C@@H](CC(=O)O)NC(=O)[C@H](Cc5cccc7ccccc57)NC(=O)[C@@H]5CCCN5C4=O)C(=O)N[C@@H](CCSC)C(=O)N[C@@H](CCCCNC(=N)N)C(=O)N[C@@H](CC(=O)O)C(=O)N[C@@H](Cc4c[nH]c5ccccc45)C(=O)N[C@@H](CO)C(=O)N[C@@H]([C@@H](C)O)C(=O)N4CCC[C@H]4C(=O)N4C[C@H](O)C[C@H]4C(=O)N[C@@H](Cc4c[nH]c5ccccc45)C(=O)N[C@H](C(N)=O)CSCCC6=O)nn3)C(=O)N3CCC[C@H]3C(=O)N[C@@H](Cc3ccc(O)cc3)C(=O)N2)C(=O)CCSCCNC1=O` gave a Kd of 30 nM (Tumor necrosis factor receptor superfamily member 9; SPR).
The Kd of `CC[C@H](C)[C@H](NC(=O)[C@H](CC(C)C)NC(=O)CNC(=O)[C@@H](N)CCCCN)C(=O)N[C@@H](CC(=O)O)C(=O)N[C@@H](Cc1ccc(O)cc1)C(=O)N[C@@H](Cc1ccc(O)cc1)C(=O)N[C@@H](CC(C)C)C(=O)N[C@@H](CCSC)C(=O)N1CCC[C@H]1C(=O)N[C@@H](CO)C(=O)N[C@@H](CC(C)C)C(=O)N[C@@H](CO)C(=O)N[C@H](C(=O)N[C@H](C(=O)N[C@@H](CO)C(=O)N[C@@H](CCCNC(=N)N)C(=O)N[C@@H](CO)C(=O)NCC(=O)N[C@@H](CCCCN)C(=O)O)[C@@H](C)O)[C@@H](C)O` is reported as 25900 nM (USP7; ITC; pH 8).
`CCCC[C@@H]1NC(=O)[C@H](Cc2ccc(O)cc2)NC(=O)[C@@H]2CCCN2C(=O)[C@H](CC(=O)O)NC(=O)[C@H](C)NC(=O)[C@H](Cc2ccccc2)NC(=O)[C@@H]2CSCCC(=O)N3CN(CN(C3)C(=O)CCSC[C@@H](C(=O)N[C@@H](C)C(N)=O)NC1=O)C(=O)CCSC[C@H](NC(=O)[C@H](C)NC(C)=O)C(=O)N[C@@H]([C@@H](C)CC)C(=O)N[C@@H](CCC(=O)O)C(=O)N[C@@H](CCC(=O)O)C(=O)N[C@H](CCCCNC(=O)CCc1cn(CCOCCOCCOCCOCCOCCC(=O)N[C@H]3CSCCC(=O)N4CN5CN(C4)C(=O)CCSC[C@H](NC(=O)[C@@H](CC(=O)O)NC(=O)[C@H](Cc4cccc6ccccc46)NC(=O)[C@@H]4CCCN4C3=O)C(=O)N[C@@H](CCSC)C(=O)N[C@@H](CCCCNC(=N)N)C(=O)N[C@@H](CC(=O)O)C(=O)N[C@@H](Cc3c[nH]c4ccccc34)C(=O)N[C@@H](CO)C(=O)N[C@@H]([C@@H](C)O)C(=O)N3CCC[C@H]3C(=O)N3C[C@H](O)C[C@H]3C(=O)N[C@@H](Cc3c[nH]c4ccccc34)C(=O)N[C@H](C(N)=O)CSCCC5=O)nn1)C(=O)N[C@@H](CCC(N)=O)C(=O)N[C@@H](Cc1ccc(O)cc1)C(=O)N2` gave a Kd of 43 nM (Tumor necrosis factor receptor superfamily member 9; SPR).
For `CC(c1ccccc1Cl)n1cc(-c2cc(F)cc(F)c2)c(=O)[nH]c1=O` (stereo not shown), the Kd was 39800 nM (MET).
`CCCCC/C=C\C/C=C\C/C=C\C/C=C\CCCC(=O)O` has a Kd of 58000 nM (Nuclear receptor subfamily 4 group A member 2 (Homo sapiens, UniProt P43354); fluorescence).
`CCCC[C@@H]1NC(=O)[C@H](Cc2ccc(O)cc2)NC(=O)[C@@H]2CCCN2C(=O)[C@H](CC(=O)O)NC(=O)[C@H](C)NC(=O)[C@H](Cc2ccccc2)NC(=O)[C@@H]2CSCCC(=O)N3CN(CN(C3)C(=O)CCSCCC(=O)N[C@@H](CC(C)(C)C)C(=O)N3CCC[C@H]3C(=O)N[C@@H](CCC(=O)O)C(=O)N[C@H](CCCCNC(=O)CCc3cn(CCOCCOCCOCCOCCOCCC(=O)N[C@H]4CSCCC(=O)N5CN6CN(C5)C(=O)CCSC[C@H](NC(=O)[C@@H](CC(=O)O)NC(=O)[C@H](Cc5cccc7ccccc57)NC(=O)[C@@H]5CCCN5C4=O)C(=O)N[C@@H](CCSC)C(=O)N[C@@H](CCCCNC(=N)N)C(=O)N[C@@H](CC(=O)O)C(=O)N[C@@H](Cc4c[nH]c5ccccc45)C(=O)N[C@@H](CO)C(=O)N[C@@H]([C@@H](C)O)C(=O)N4CCC[C@H]4C(=O)N4C[C@H](O)C[C@H]4C(=O)N[C@@H](Cc4c[nH]c5ccccc45)C(=O)N[C@H](C(N)=O)CSCCC6=O)nn3)C(=O)N3CCC[C@H]3C(=O)N[C@@H](Cc3ccc(O)cc3)C(=O)N2)C(=O)CCSCCNC1=O` has a Kd of 49 nM (Tumor necrosis factor receptor superfamily member 9; SPR).
The Kd of `CC(C)C[C@H](NC(=O)[C@@H]1CCCN1C(=O)[C@H](Cc1ccccc1)NC(=O)[C@H](CCC(=O)O)NC(=O)[C@@H](N)CC(N)=O)C(=O)N[C@@H](CS)C(=O)N[C@@H](CO)C(=O)N[C@@H](CC(C)C)C(=O)N1CCC[C@H]1C(=O)N[C@@H](CCC(=O)O)C(=O)NCC(=O)O` is reported as 118000 nM (USP7; ITC; pH 8).
`CC(c1ccccc1)n1cc(-c2cc(F)cc3c(C#N)n[nH]c23)c(=O)[nH]c1=O` (stereo not shown) has a Kd of 79.4 nM (MET).
`CCCN1CCc2cc(OC)cc3c2[C@H]1Cc1ccc(O)c(O)c1-3` gave a Kd of 2.21 nM (D(2) dopamine receptor (Drd2, Rattus norvegicus, UniProt P61169); radioligand; cell membranes).
